# “Also recorded” adds a separate entry of the source.
# Key:
# IL-8 = IL-8 release in THP-1 cells; type: cell-based, human; settings: 5 μM compound; for IL-8 induction with LPS: LPS 1 ng/mL, compared to Veh+LPS; for IL-8 induction, compound alone: without LPS, compared to Veh
# Summary of the method: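 THP-1 cells were exposed overnight to 5 μM test compound or vehicle (0.5% DMSO), with or without LPS at 1 ng/mL. Secreted IL-8 in a portion of the supernatant was quantified by ELISA.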
# NF-κB [1] = test: NF-κB activation using THP1-Blue NF-κB cells; type: cell-based, human; settings: for NF-κB activity (in words, SAR text to Table 1): compound alone, 5 μM; for NF-κB activity (in words, SAR text to Table 1) / EC50: 20h; for EC50: read-out: EC50 NF-κB induction in the presence of LPS, with LPS (10 ng/mL), THP1-Blue NF-κB cells, SEAP
# Summary of the method: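 THP1-Blue NF-κB cells carry a stably integrated NF-κB-inducible SEAP. They were plated at 10^5 cells/well in RPMI with 10% FBS, penicillin, streptomycin and Normocin, then treated for 20 h with 5 μM test compound (0.5% DMSO final), alone or with LPS at 10 ng/mL. Supernatant SEAP was read colorimetrically at 630 nm. Signals were two-point normalized: baseline (vehicle or LPS) 100%, reference hit 200%.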
# NF-κB [2] = test: Confirmatory kinetic screening, cell-based NF-κB FRET assay with LPS; design: species or system human; settings: 12h incubation, 21 HTS actives
SMILES,IL-8 induction with LPS (IL-8),"IL-8 induction, compound alone (IL-8)","NF-κB activity (in words, SAR text to Table 1) (NF-κB [1])",EC50 (NF-κB [1]),further results
"CCCC#Cc1sc(NC(=O)c2ccc(S(=O)(=O)N3CCCCC3)cc2)nc1-c1cc(C)ccc1C [Compound 18q, N-(4-(2,5-dimethylphenyl)-5-(pent-1-yn-1-yl)thiazol-2-yl)-4-(piperidin-1-ylsulfonyl)benzamide]",significantly enhanced,induced IL-8,very potent; also recorded: most active,1.7 µM,
"Cc1ccc(C)c(-c2csc(NC(=O)c3ccc(S(=O)(=O)N4CCCCC4)cc3)n2)c1 [Compound 1, N-(4-(2,5-dimethylphenyl)thiazol-2-yl)-4-(piperidin-1-ylsulfonyl)benzamide]",significantly enhanced,induced IL-8,,2.3 µM,NF-κB enhancement activity at 12h in the presence of LPS (NF-κB [2]): most potent
"Cc1ccc(Br)c(-c2csc(NC(=O)c3ccc(S(=O)(=O)N4CCCCC4)cc3)n2)c1 [Compound 12d, N-(4-(2-bromo-5-methylphenyl)thiazol-2-yl)-4-(piperidin-1-ylsulfonyl)benzamide]",significantly enhanced,induced IL-8,active; also recorded: most active,4.5 µM,
"CCCC1CCN(S(=O)(=O)c2ccc(C(=O)Nc3nc(-c4cc(C)ccc4C)cs3)cc2)CC1 [Compound 54h, N-(4-(2,5-dimethylphenyl)thiazol-2-yl)-4-((4-propylpiperidin-1-yl)sulfonyl)benzamide]",significantly enhanced,induced IL-8,very potent; also recorded: most active,0.9 µM,
"CC(C)(C)c1csc(NC(=O)c2ccc(S(=O)(=O)N3CCCCC3)cc2)n1 [Compound 12k, N-(4-(tert-butyl)thiazol-2-yl)-4-(piperidin-1-ylsulfonyl)benzamide]",,,None of these molecules had any NF-κB activity,,
"CCCN1CCN(S(=O)(=O)c2ccc(C(=O)Nc3nc(-c4cc(C)ccc4C)cs3)cc2)CC1 [Compound 54k, N-(4-(2,5-dimethylphenyl)thiazol-2-yl)-4-((4-propylpiperazin-1-yl)sulfonyl)benzamide]",,,inactive,,"activation at 5 µM (NF-κB [1]; Homo sapiens, 20 h, read-out: NF-κB SEAP Compound alone % Activation): 100%"
"Cc1ccc(C)c(-c2ccc(NC(=O)c3ccc(S(=O)(=O)N4CCCCC4)cc3)nc2)c1 [Compound 18c, N-(5-(2,5-dimethylphenyl)pyridin-2-yl)-4-(piperidin-1-ylsulfonyl)benzamide]",,,none of these molecules that replaced the thiazole functionality was active,,
"Cc1ccc(C)c(Cc2csc(NC(=O)c3ccc(S(=O)(=O)N4CCCCC4)cc3)n2)c1 [Compound 12f, N-(4-(2,5-dimethylbenzyl)thiazol-2-yl)-4-(piperidin-1-ylsulfonyl)benzamide]",,,inactive,,
"C#Cc1ccc(C)c(-c2csc(NC(=O)c3ccc(S(=O)(=O)N4CCCCC4)cc3)n2)c1 [Compound 12t, N-(4-(5-ethynyl-2-methylphenyl)thiazol-2-yl)-4-(piperidin-1-ylsulfonyl)benzamide]",,,inactive,,
"CC(=O)N1CCN(S(=O)(=O)c2ccc(C(=O)Nc3nc(-c4cc(C)ccc4C)cs3)cc2)CC1 [Compound 54j, 4-((4-acetylpiperazin-1-yl)sulfonyl)-N-(4-(2,5-dimethylphenyl)thiazol-2-yl)benzamide]",,,inactive,,
"Cc1ccc(C)c(-c2nc(NC(=O)c3ccc(S(=O)(=O)N4CCCCC4)cc3)sc2-c2ccccc2)c1 [Compound 18i, N-(4-(2,5-dimethylphenyl)-5-phenylthiazol-2-yl)-4-(piperidin-1-ylsulfonyl)benzamide]",,,completely inactive,,
"CC(C)(C)Cc1csc(NC(=O)c2ccc(S(=O)(=O)N3CCCCC3)cc2)n1 [Compound 12j, N-(4-neopentylthiazol-2-yl)-4-(piperidin-1-ylsulfonyl)benzamide]",,,None of these molecules had any NF-κB activity,,
"Cc1ccc(C)c(-c2csc(NC(=O)c3ccc(S(=O)(=O)N4CCCCC4)s3)n2)c1 [Compound 42c, N-(4-(2,5-dimethylphenyl)thiazol-2-yl)-5-(piperidin-1-ylsulfonyl)thiophene-2-carboxamide]",,,loss of activity,,
